ChEMBL document CHEMBL3808379, “Isouronium and N-hydroxyguanidinium derivatives as Cell growth inhibitors: A comparative study” (Eur J Med Chem, 2016)

Columns and labels:
[1] = Dissociation constant, pKa of the compound; type: physicochemical
[2] = Cytotoxicity against human HL60 cells assessed as cell viability reduction incubated for 72 hrs by alamar blue assay; type: functional, cell-based; conditions: HL-60, 72 h
Method in brief: (§1)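 HL-60 cells in log phase, 40,000 per well, were treated in triplicate with compound at 10–100 µM (final, 1:100 from ddH2O stocks) or 1% ddH2O vehicle for 72 h at 37 °C. AlamarBlue was then added for 4.5 h in the dark and fluorescence read at ex 544/em 590 nm. Viability is blank-subtracted and expressed as % of vehicle. IC50 comes from a sigmoidal fit; ≥3 independent experiments.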

[3] = Cytotoxicity against human Kelly cells assessed as cell viability reduction incubated for 72 hrs by alamar blue assay; type: functional, cell-based
Method in brief: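 Kelly cells, 6000 per well, were allowed to attach for 24 h, then treated in triplicate at 0.1–100 µM final or with ddH2O vehicle for 72 h at 37 °C. AlamarBlue was added for 4.5 h in the dark and fluorescence read at ex 544/em 590 nm. Blank-subtracted % of vehicle; IC50 from a sigmoidal dose-response fit; ≥3 independent experiments.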

[4] = Binding affinity to salmon sperm DNA assessed as increase in thermal melting temperature by spectrophotometric analysis; conditions: Salmonidae
[5] = tested on: N=C(N)Oc1ccc(Sc2ccc(O)cc2)cc1; assay: Inhibition of bovine brain tubulin polymerization assessed as rate of tubulin polymerization at 1 mM mesured at 30 s intervals for 60 mins by spectrophotometric analysis (reference value: 3.647 mOD/min); conditions: Bos taurus
[6] = Cell cycle arrest in human HL60 cells assessed as accumulation at polyploid Gn phase at 50 uM after 24 hrs by propidium iodide staining-based flow cytometric analysis (reference value: 2.96 +/- 0.79%); type: functional; conditions: HL-60
[7] = Cell cycle arrest in human HL60 cells assessed as accumulation at G0/G1 phase at 50 uM after 48 hrs by propidium iodide staining-based flow cytometric analysis (reference value: 58.77 +/- 2.33%); type: functional; conditions: HL-60
[8] = Cell cycle arrest in human HL60 cells assessed as accumulation at S phase at 50 uM after 72 hrs by propidium iodide staining-based flow cytometric analysis (reference value: 23.58 +/- 1.38%); type: functional; conditions: HL-60
[9] = Cell cycle arrest in human HL60 cells assessed as accumulation at G2/M phase at 50 uM after 24 hrs by propidium iodide staining-based flow cytometric analysis (reference value: 16.73 +/- 0.59%); type: functional; conditions: HL-60
[10] = Cell cycle arrest in human HL60 cells assessed as accumulation at pre-G1 phase at 50 uM after 48 hrs by propidium iodide staining-based flow cytometric analysis (reference value: 1.41 +/- 0.32%); type: functional; conditions: HL-60
[11] = Cell cycle arrest in human HL60 cells assessed as accumulation at pre-G1 phase at 50 uM after 72 hrs by propidium iodide staining-based flow cytometric analysis (reference value: 2.21 +/- 0.57%); type: functional; conditions: HL-60
[12] = Cell cycle arrest in human HL60 cells assessed as accumulation at S phase at 50 uM after 24 hrs by propidium iodide staining-based flow cytometric analysis (reference value: 24.46 +/- 1.15%); type: functional; conditions: HL-60
[13] = Cell cycle arrest in human HL60 cells assessed as accumulation at polyploid Gn phase at 50 uM after 72 hrs by propidium iodide staining-based flow cytometric analysis (reference value: 3.43 +/- 0.48%); type: functional; conditions: HL-60
[14] = Cell cycle arrest in human HL60 cells assessed as accumulation at pre-G1 phase at 50 uM after 24 hrs by propidium iodide staining-based flow cytometric analysis (reference value: 0.81 +/- 0.11%); type: functional; conditions: HL-60
[15] = Cell cycle arrest in human HL60 cells assessed as accumulation at G2/M phase at 50 uM after 48 hrs by propidium iodide staining-based flow cytometric analysis (reference value: 11.35 +/- 1.05%); type: functional; conditions: HL-60
[16] = Cell cycle arrest in human HL60 cells assessed as accumulation at G0/G1 phase at 50 uM after 24 hrs by propidium iodide staining-based flow cytometric analysis (reference value: 56.05 +/- 1.4%); type: functional; conditions: HL-60
[17] = Cell cycle arrest in human HL60 cells assessed as accumulation at G2/M phase at 50 uM after 72 hrs by propidium iodide staining-based flow cytometric analysis (reference value: 10.53 +/- 0.81%); type: functional; conditions: HL-60
[18] = Cell cycle arrest in human HL60 cells assessed as accumulation at polyploid Gn phase at 50 uM after 48 hrs by propidium iodide staining-based flow cytometric analysis (reference value: 3.02 +/- 0.56%); type: functional; conditions: HL-60
[19] = Cell cycle arrest in human HL60 cells assessed as accumulation at S phase at 50 uM after 48 hrs by propidium iodide staining-based flow cytometric analysis (reference value: 24.29 +/- 1.37%); type: functional; conditions: HL-60
[20] = Cell cycle arrest in human HL60 cells assessed as accumulation at G0/G1 phase at 50 uM after 72 hrs by propidium iodide staining-based flow cytometric analysis (reference value: 59.5 +/- 1.5%); type: functional; conditions: HL-60
[21] = Cytotoxicity against human HL60 cells assessed as cell viability reduction at 100 uM incubated for 72 hrs by alamar blue assay; type: functional; conditions: HL-60, 72 h; method in brief: as §1
[22] = Cell cycle arrest in human Kelly cells assessed as accumulation at pre-G1 phase at 25 uM after 72 hrs by propidium iodide staining-based flow cytometric analysis (reference value: 10.21 +/- 2.85%); type: functional
[23] = Cell cycle arrest in human Kelly cells assessed as accumulation at pre-G1 phase at 25 uM after 24 hrs by propidium iodide staining-based flow cytometric analysis (reference value: 6.12 +/- 0.95%); type: functional
[24] = Cell cycle arrest in human Kelly cells assessed as accumulation at S phase at 25 uM after 48 hrs by propidium iodide staining-based flow cytometric analysis (reference value: 19.05 +/- 2.11%); type: functional
[25] = Cell cycle arrest in human Kelly cells assessed as accumulation at S phase at 25 uM after 24 hrs by propidium iodide staining-based flow cytometric analysis (reference value: 18.67 +/- 1.9%); type: functional
[26] = Cell cycle arrest in human Kelly cells assessed as accumulation at polyploid Gn phase at 50 uM after 72 hrs by propidium iodide staining-based flow cytometric analysis (reference value: 13.07 +/- 0.25%); type: functional
[27] = Cell cycle arrest in human Kelly cells assessed as accumulation at polyploid Gn phase at 50 uM after 24 hrs by propidium iodide staining-based flow cytometric analysis (reference value: 9.85 +/- 1.54%); type: functional
[28] = Cell cycle arrest in human Kelly cells assessed as accumulation at G2/M phase at 50 uM after 24 hrs by propidium iodide staining-based flow cytometric analysis (reference value: 13.12 +/- 0.93%); type: functional
[29] = Cell cycle arrest in human Kelly cells assessed as accumulation at polyploid Gn phase at 25 uM after 72 hrs by propidium iodide staining-based flow cytometric analysis (reference value: 13.07 +/- 0.25%); type: functional
[30] = Cell cycle arrest in human Kelly cells assessed as accumulation at G2/M phase at 25 uM after 24 hrs by propidium iodide staining-based flow cytometric analysis (reference value: 13.12 +/- 0.93%); type: functional
[31] = Cell cycle arrest in human Kelly cells assessed as accumulation at S phase at 25 uM after 72 hrs by propidium iodide staining-based flow cytometric analysis (reference value: 16.29 +/- 0.81%); type: functional
[32] = Cell cycle arrest in human Kelly cells assessed as accumulation at pre-G1 phase at 25 uM after 48 hrs by propidium iodide staining-based flow cytometric analysis (reference value: 5.88 +/- 1.13%); type: functional
[33] = Cell cycle arrest in human Kelly cells assessed as accumulation at G0/G1 phase at 50 uM after 24 hrs by propidium iodide staining-based flow cytometric analysis (reference value: 52.37 +/- 1.44%); type: functional
[34] = Cell cycle arrest in human Kelly cells assessed as accumulation at G2/M phase at 25 uM after 72 hrs by propidium iodide staining-based flow cytometric analysis (reference value: 13.84 +/- 0.76%); type: functional
[35] = Cell cycle arrest in human Kelly cells assessed as accumulation at S phase at 50 uM after 24 hrs by propidium iodide staining-based flow cytometric analysis (reference value: 18.67 +/- 1.9%); type: functional
[36] = Cell cycle arrest in human Kelly cells assessed as accumulation at G0/G1 phase at 25 uM after 24 hrs by propidium iodide staining-based flow cytometric analysis (reference value: 52.37 +/- 1.44%); type: functional
[37] = Cell cycle arrest in human Kelly cells assessed as accumulation at S phase at 50 uM after 48 hrs by propidium iodide staining-based flow cytometric analysis (reference value: 19.05 +/- 2.11%); type: functional
[38] = Cell cycle arrest in human Kelly cells assessed as accumulation at S phase at 50 uM after 72 hrs by propidium iodide staining-based flow cytometric analysis (reference value: 16.29 +/- 0.81%); type: functional
[39] = Cell cycle arrest in human Kelly cells assessed as accumulation at G2/M phase at 50 uM after 72 hrs by propidium iodide staining-based flow cytometric analysis (reference value: 13.84 +/- 0.76%); type: functional
[40] = Cell cycle arrest in human Kelly cells assessed as accumulation at polyploid Gn phase at 25 uM after 48 hrs by propidium iodide staining-based flow cytometric analysis (reference value: 8.97 +/- 1.27%); type: functional
[41] = Cell cycle arrest in human Kelly cells assessed as accumulation at G0/G1 phase at 50 uM after 72 hrs by propidium iodide staining-based flow cytometric analysis (reference value: 46.82 +/- 1.46%); type: functional
[42] = Cell cycle arrest in human Kelly cells assessed as accumulation at G2/M phase at 25 uM after 48 hrs by propidium iodide staining-based flow cytometric analysis (reference value: 13.68 +/- 0.74%); type: functional
[43] = Cell cycle arrest in human Kelly cells assessed as accumulation at pre-G1 phase at 50 uM after 48 hrs by propidium iodide staining-based flow cytometric analysis (reference value: 5.88 +/- 1.13%); type: functional
[44] = Cell cycle arrest in human Kelly cells assessed as accumulation at G2/M phase at 50 uM after 48 hrs by propidium iodide staining-based flow cytometric analysis (reference value: 13.68 +/- 0.74%); type: functional
[45] = Cell cycle arrest in human Kelly cells assessed as accumulation at G0/G1 phase at 25 uM after 48 hrs by propidium iodide staining-based flow cytometric analysis (reference value: 52.54 +/- 2.32%); type: functional
[46] = Cell cycle arrest in human Kelly cells assessed as accumulation at G0/G1 phase at 50 uM after 48 hrs by propidium iodide staining-based flow cytometric analysis (reference value: 52.54 +/- 2.32%); type: functional
[47] = Cell cycle arrest in human Kelly cells assessed as accumulation at pre-G1 phase at 50 uM after 24 hrs by propidium iodide staining-based flow cytometric analysis (reference value: 6.12 +/- 0.95%); type: functional
[48] = Cell cycle arrest in human Kelly cells assessed as accumulation at polyploid Gn phase at 25 uM after 24 hrs by propidium iodide staining-based flow cytometric analysis (reference value: 9.85 +/- 1.54%); type: functional
[49] = Cell cycle arrest in human Kelly cells assessed as accumulation at G0/G1 phase at 25 uM after 72 hrs by propidium iodide staining-based flow cytometric analysis (reference value: 46.82 +/- 1.46%); type: functional
[50] = Cell cycle arrest in human Kelly cells assessed as accumulation at pre-G1 phase at 50 uM after 72 hrs by propidium iodide staining-based flow cytometric analysis (reference value: 10.21 +/- 2.85%); type: functional
[51] = Cell cycle arrest in human Kelly cells assessed as accumulation at polyploid Gn phase at 50 uM after 48 hrs by propidium iodide staining-based flow cytometric analysis (reference value: 8.97 +/- 1.27%); type: functional

c1ccc(NC2=NCCN2)cc1
pKa [1]: 9.16

N=C(N)Oc1ccc(NC(=O)c2ccc(OC(=N)N)cc2)cc1
IC50 [2]: > 100 µM
IC50 [3]: > 100 µM
ΔTm [4]: 2 °C

N=C(N)Oc1ccc(Cc2ccc(O)cc2)cc1
IC50 [2]: > 100 µM
ΔTm [4]: 2 °C

Tubulin (Bos taurus) (from UniProt Q6B856+Q862L2+Q862F3)
Vmax [5]: 2.63 mOD/minute

N=C(N)Oc1ccccc1
pKa [1]: 8.29

N=C(N)Oc1ccc(Cc2ccc(OC(=N)N)cc2)cc1
IC50 [2]: > 100 µM
ΔTm [4]: 4 °C

N=C(N)Oc1ccc(Sc2ccc(OC(=N)N)cc2)cc1
Activity [6]: 3.11%
IC50 [2]: 57.4 µM
Activity [7]: 38.3%
Activity [8]: 15.6%
Activity [9]: 18.1%
Activity [10]: 2.25%
Activity [11]: 4.87%
IC50 [3]: 28.7 µM
Activity [12]: 26.9%
Activity [13]: 22%
Activity [14]: 1.46%
Activity [15]: 29.1%
Activity [16]: 52%
ΔTm [4]: 6 °C
Activity [17]: 21.9%
Activity [18]: 8.42%
Activity [19]: 21.9%
Activity [20]: 35.5%
inhibition at 100 µM [21]: 95.8%

N=C(N)Oc1ccc(Oc2ccc(O)cc2)cc1
Activity [22]: 48.4%
IC50 [2]: 36.9 µM
Activity [23]: 20.4%
Activity [24]: 27.5%
Activity [25]: 25.6%
Activity [26]: 2.69%
Activity [27]: 7.77%
Activity [28]: 8.23%
Activity [29]: 4.09%
Activity [30]: 11.3%
Activity [31]: 16.4%
Activity [32]: 38%
Activity [33]: 42.1%
IC50 [3]: 17.3 µM
Activity [34]: 5.04%
Activity [35]: 16%
Activity [36]: 31.2%
Activity [37]: 11.7%
Activity [38]: 17.3%
Activity [39]: 2.44%
Activity [40]: 6.91%
Activity [41]: 29%
Activity [42]: 7.65%
ΔTm [4]: 4 °C
Activity [43]: 50.7%
Activity [44]: 3.5%
Activity [45]: 22.2%
Activity [46]: 25.2%
Activity [47]: 24.3%
Activity [48]: 13.5%
Activity [49]: 26.2%
Activity [50]: 49.5%
Activity [51]: 4.19%

N=C(N)Nc1ccccc1 [PHENYLGUANIDINE]
pKa [1]: 10.9
